# Assay outcomes (PubChem BioAssay)
# In the library only some 5.7% were active in any assay of this set; here they are far more common.
# CSC inhib – blocks cancer stem cells | cancer stem cell-like cells viability, luminescence | inhibition, % at 7.5 µM | 1.1% of 300,000 active | AID 2717; in the data active = inhibition above about 75%; inconclusive = no clear call, values can overlap the other calls; tested in HMLE shEcad cells
# Calb FLC – affects C. albicans growth with fluconazole; C. albicans CaCi-2 (fluconazole-resistant clinical isolate) + fluconazole, Alamar Blue growth, 48 h; growth inhibition, % (concentration not given with the values); 0.57% of 300,000 active; AID 1979;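 active = growth inhibition above about 58% in most replicates, limit read from the data, passing the limit was not always enough; inconclusive = exactly half the replicates above a set limit; inactive = most replicates below a set limit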;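 also: all wells also contain fluconazole at 8 µg/ml as a sub-toxic cotreatment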
# T cruzi inh – T. cruzi replication inhibition; T. cruzi beta-gal in NIH3T3, luminescence, 90 h; inhibition, % (test concentration not listed); 1.4% of 300,000 active;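 active = mean inhibition across valid replicates above about 55%, limit read from the data; inconclusive = mean below that limit but half or more replicates reach it; inactive = mean below it, under half of replicates reach it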;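 also: signal also drops with host cell toxicity which is not excluded here; higher percent means less beta-gal luminescence so fewer parasites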
#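 Material: NIH/3T3 host cells with β-galactosidase reporter T. cruzi; Input: 5,000 host fibroblasts per well; Medium: DMEM, 2% fetal bovine serum; Compound: 50 nL DMSO compound solution per well; Schedule: 3 h host attachment, then at least 90 h co-culture; Detection: luminescent β-galactosidase signal after 60 min lysis.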
# Beta cell apopt – blocks beta cell apoptosis; INS-1E cytokine-induced death, ATP luminescence, 48 h; percent of positive-control rescue, neutral wells zero; protection from apoptosis, % (concentration not given with the values); 0.8% of 300,000 active;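 active = Every replicate reaches about 75%, or at least half do and their mean reaches it too, limit read from the data; inconclusive = At least half of replicates reach the limit but their mean does not; inactive = Under half of replicates reach the limit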;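 also: higher means more ATP so stronger rescue from cytokine killing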
# SKKanGAS inh – blocks kanamycin growth of S. pyogenes SKKanGAS strain | BacTiter-Glo, 6 h | inhibition, % at 7.5 µM | 1.3% of 300,000 active;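 active = mean replicate score, as percent of positive control median, at least 50; inconclusive = mean below 50 but one replicate at or above 50; inactive = mean and every replicate below 50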;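 also: strain carries kanamycin resistance gene driven by streptokinase promoter and grows in 40 µg/ml kanamycin; loss of luminescence reflects streptokinase promoter inhibition or plain growth inhibition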
# Mdm2-MdmX inh – inhibitors of human Mdm2/MdmX interaction; 3% of 330,000 active; O15151+Q00987; SaOS-2 split-luciferase Mdm2/MdmX complementation, luminescence; inhibition, % at 8 µM;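 active = inhibition of at least 50% at 8 µM in the primary screen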
# Hits are given with their value; 0 = inactive; ? = inconclusive; - = no result shown.
SMILES,CSC inhib,Calb FLC,T cruzi inh,Beta cell apopt,SKKanGAS inh,Mdm2-MdmX inh
Clc1cccc(Cl)c1C1Nc2cccc3cccc(c23)N1,0,0,0,0,59,0
O=C1c2cccc3c([N+](=O)[O-])ccc(c23)C(=O)N1Cc1cccnc1,-,?,85,-,0,-
Cc1ccc2ccc(C(Nc3ccccn3)c3ccccc3)c(O)c2n1 (stereo unspecified),-,0,0,-,85.3,0
COc1ccc2oc(C(=O)NC3(C)CCS(=O)(=O)C3)c(C)c2c1 (stereo unspecified),0,0,0,0,0,0
CCOC(=O)C(C(=O)N(C)Cc1ccccc1)C1CCCCC1 (stereo unspecified),0,0,0,-,0,0
O=C(CSc1n[nH]c(-c2ccncc2)n1)Nc1ccc(Br)cc1,0,0,0,0,0,0
Cc1cccc(NC(=O)COc2coc(CN3CCN(c4ccccc4)CC3)cc2=O)c1,0,0,0,-,0,0
O=[N+]([O-])c1cc(C(F)(F)F)ccc1NCCc1c[nH]c2ccccc12,99.2,0,0,0,0,0
CN1CCN(CC(O)COc2ccccc2)CC1 (stereo unspecified),0,0,0,0,0,0
CC1CN(S(=O)(=O)c2cccc(C(=O)NCc3ccccn3)c2)CC(C)O1 (stereo unspecified),0,-,-,0,-,0
O=S(=O)(N/N=C/c1ccc(Cl)cc1)c1ccc(Cc2ncc(C(F)(F)F)cc2Cl)s1,0,0,0,0,50,0
Cn1nc(C(=O)NCCCN2CCCCC2)c2c1-c1ccccc1SC2,0,0,0,0,0,0
O=C(N/N=C/c1cccc(O)c1)c1ccc2c(c1)OCCO2,0,0,0,0,0,0
COC(=O)NC(=S)Nc1ccc(Oc2ccc(Cl)cc2)c(Cl)c1,-,0,74.2,-,0,0
Cc1ccc2cc(CN(CC(C)C)S(=O)(=O)c3cccc4nonc34)c(=O)[nH]c2c1,0,0,0,0,0,0
CC/C(=N\NC(=S)Nc1cccc(C)c1)c1ccccc1,0,0,0,0,62,0
CCN(CC)C(=O)C1CCCN(Cc2ccc(N(C)C)cc2)C1 (stereo unspecified),0,0,71,0,0,0
COc1cc([N+](=O)[O-])ccc1NC(=O)COC(=O)CCS(=O)(=O)c1ccc(C)cc1,0,0,?,0,0,0
CCCCCn1c(NC(=O)c2ccco2)c(S(=O)(=O)c2ccc(C)cc2)c2nc3ccccc3nc21,0,0,55.3,0,0,0
COc1ccccc1NS(=O)(=O)c1cccc(NC(=O)c2[nH]c(C)c(C(C)=O)c2C)c1,0,0,0,76,0,0
O=C(NCc1ccc2c(c1)OCO2)c1ccc(N2CCCCCC2)c([N+](=O)[O-])c1,0,0,59.0,0,0,0
Oc1ccc(/C=N/N(c2ccccc2)c2ccccc2)c(O)c1O,0,113,0,0,0,0
Cc1cccc(NCc2ccccc2O)c1C,0,0,0,0,0,0
O=C(CSc1nc2ccccc2c(=O)n1-c1ccccc1)N/N=C/C=C/c1ccccc1[N+](=O)[O-],78,0,0,0,0,0
COc1cccc(C(=O)Nc2nc(-c3ccncc3)cs2)c1,0,0,0,0,0,0
SMILES,CSC inhib,Calb FLC,T cruzi inh,Beta cell apopt,SKKanGAS inh,Mdm2-MdmX inh
C=CCOc1ccc(/C=C2\SC(=S)N(NS(=O)(=O)c3ccc(C)cc3)C2=O)cc1,0,88,0,0,0,0
Cc1cc(N2CCCC2)nc(-c2ccccc2O)n1,0,0,0,0,0,0
CC1CC(C)CN(C(=O)c2cccc(N3C(=O)c4ccccc4C3=O)c2)C1 (stereo unspecified),0,-,-,0,-,0
CCOc1ccc(C(=O)N[C@H](C(=O)NNC(=O)c2cccs2)C(C)C)cc1,0,-,-,0,-,0
O=C(Nc1cc(S(=O)(=O)N2CCOCC2)ccc1Cl)c1ccc(=O)[nH]c1,-,-,-,-,-,0
O=C(CN1CCOCC1)N/N=C/c1c(O)ccc2ccccc12,0,0,0,83.9,0,0
CC(CCc1ccccc1)NC(=O)CCNS(=O)(=O)c1ccccc1C(F)(F)F (stereo unspecified),-,-,-,0,-,0
CCN(Cc1ccccc1)C(c1cccs1)c1nnnn1C1CCCCC1 (stereo unspecified),0,0,56,101,0,0
O/N=C(\c1ccc(Cl)cc1Cl)c1ncc(C(F)(F)F)cc1Cl,?,0,0,0,51.2,0
N#Cc1ccc(C(=O)OCCCc2cc3ccccc3c(=O)o2)cc1,0,-,-,0,-,0
O=C(COc1ccc(Br)cc1Br)NNC(=O)c1cccs1,0,0,0,0,0,0
CC1(C)CC[C@]2(C(=O)O)CC[C@]3(C)C(=CCC4[C@@]5(C)CC[C@H](O)C(C)(C)C5CC[C@]43C)C2C1 (stereo partly specified),0,0,0,0,105,-
Cc1ccc2ncnc(Nc3ccc(C)c(C)c3)c2c1,79.9,0,0,0,0,0
CCN(CC)C(=O)CSc1nnc2nnc3cc(Cl)ccc3n12,0,?,58.9,0,0,0
N#Cc1ccccc1S(=O)(=O)N1CCN(C(=O)[C@H](Cc2ccccc2)NC(=O)c2ccco2)CC1,-,-,-,0,-,0
O=C(CSc1nc2ccc(Nc3nc(N4CCOCC4)nc(N4CCOCC4)n3)cc2s1)N1CCOCC1,0,0,0,0,0,0
Cc1cc(F)ccc1S(=O)(=O)Nc1ccccc1C(=O)N1CCCC1,0,-,-,0,-,0
CCOc1ccc(/C=C2/Sc3ccc(C(=O)N4CCN(C(=O)c5ccco5)CC4)cc3N(C)C2=O)cc1OC,0,0,0,0,67,0
O=C(OCC(=O)N1CCOCC1)c1cccc(S(=O)(=O)Nc2ccc(F)cc2)c1,0,-,-,0,-,0
C/C(=N\NC(=O)c1ccc(Cl)cc1)c1ccc(Br)s1,0,0,58.2,0,0,0
Oc1[nH]c(=S)sc1/C=C1\C(c2ccccc2)=Nc2ccccc21,0,0,0,0,76,-
O=C(N/N=C/c1cc(Br)c(O)c(Br)c1)c1cc2c(ccc3ccccc32)o1,0,109,-,0,-,0
CC1CCC(C(=O)c2c(O)c3ccccc3oc2=O)CC1 (stereo unspecified),0,108.4,0,0,52.6,0
Nc1cccc(Nc2ccccc2)c1,0,0,0,-,0,0
Cc1ccc(NC(=O)/C(C#N)=N/Nc2ccc(C(=O)O)cc2)c(C)c1,0,0,0,0,0,0
C=CCOC(=O)C1=C(C)NC(SCC(=O)NC(=O)OCC)=C(C#N)C1c1cccnc1 (stereo unspecified),0,99,0,0,0,0
O=[N+]([O-])c1cccnc1N1CCC(c2cc(-c3cccc(C(F)(F)F)c3)n[nH]2)CC1,122.7,0,0,0,100.0,0
O=S(=O)(Nc1ccc(N=Nc2ccc(O)c3ccccc23)cc1)c1ccccc1,79.2,0,0,0,96.0,0
COc1ccccc1-n1c(-c2ccccc2)c[nH]c1=S,-,0,0,-,0,-
